# Test results reported in ChEMBL document CHEMBL4007505 (J Med Chem, 2017).
# The source made the active and inactive calls. No cut-off for these calls is given here.
# Legend:
# [1] = target: T1, Sodium-dependent dopamine transporter (Homo sapiens, UniProt Q01959); experiment: Enhancing of [3H]WIN35,428 binding to recombinant human DAT expressed in HEK293 cell membranes at 10 uM pre-incubated for 10 mins before radioligand addition and measured 90 mins after radioligand addition by micro beta scintillation counting analysis relative to control
# [2] = target: T1, Sodium-dependent dopamine transporter; experiment: Inhibition of [3H]WIN35,428 binding to recombinant human DAT expressed in HEK293 cell membranes at 10 uM pre-incubated for 10 mins before radioligand addition and measured 90 mins after radioligand addition by micro beta scintillation counting analysis relative to control
# Adenosine receptor A3 [3] = target: T2, Adenosine receptor A3 (Homo sapiens, UniProt P0DMS8); experiment: Displacement of [125I]N6-(4-amino-3-iodobenzyl)adenosine-5'-N-methyluronamide from human A3AR expressed in HEK293T cells pre-incubated for 10 mins before radioligand addition and measured 90 mins after radioligand addition by micro beta scintillation counting analysis relative to control; assay type: cell-based, HEK-293T
# T2 sequence (P0DMS8 whole entry): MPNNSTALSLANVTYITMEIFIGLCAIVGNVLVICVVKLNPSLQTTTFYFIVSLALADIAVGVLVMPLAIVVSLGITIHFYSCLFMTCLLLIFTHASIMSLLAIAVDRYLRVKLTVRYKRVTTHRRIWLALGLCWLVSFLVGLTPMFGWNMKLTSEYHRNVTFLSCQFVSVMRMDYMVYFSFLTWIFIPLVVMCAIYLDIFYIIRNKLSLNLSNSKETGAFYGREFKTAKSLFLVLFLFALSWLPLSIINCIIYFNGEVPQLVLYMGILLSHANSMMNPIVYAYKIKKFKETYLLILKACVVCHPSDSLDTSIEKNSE
# [4] = target: T3, Adenosine receptor A3 (Mus musculus) (UniProt Q61618); experiment: Displacement of [125I]N6-(4-amino-3-iodobenzyl)adenosine-5'-N-methyluronamide from mouse A3AR expressed in HEK293T cells at 10 uM pre-incubated for 10 mins before radioligand addition and measured 90 mins after radioligand addition by micro beta scintillation counting analysis relative to control; assay type: cell-based
# T3 sequence (whole entry): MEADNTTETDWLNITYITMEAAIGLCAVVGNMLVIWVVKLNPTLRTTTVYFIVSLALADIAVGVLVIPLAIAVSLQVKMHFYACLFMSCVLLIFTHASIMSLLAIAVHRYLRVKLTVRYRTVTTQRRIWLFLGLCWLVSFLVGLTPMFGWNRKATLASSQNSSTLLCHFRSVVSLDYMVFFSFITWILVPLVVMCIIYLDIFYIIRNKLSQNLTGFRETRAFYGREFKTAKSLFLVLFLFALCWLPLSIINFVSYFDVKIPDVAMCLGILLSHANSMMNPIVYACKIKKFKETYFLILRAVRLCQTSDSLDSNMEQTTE
# [5] = target: T1, Sodium-dependent dopamine transporter; experiment: Enhancing of [3H]WIN35,428 binding to recombinant human DAT expressed in HEK293 cell membranes pre-incubated for 10 mins before radioligand addition and measured 90 mins after radioligand addition by micro beta scintillation counting analysis relative to control
# [6] = target: T1, Sodium-dependent dopamine transporter; experiment: Enhancing of [125I]RTI-55 binding to recombinant human DAT expressed in HEK293 cell membranes preincubated for 10 mins followed by radioligand addition measured after 90 mins by micro beta scintillation counting analysis; design: concentration or dose not given beside the values; conditions: for EC50: read-out: EC50
# Outline: (§1)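 Membranes of HEK-293 cells stably expressing hDAT, hNET or hSERT. […] Compound preincubated 10 min at room temperature, then [125I]23 (40-80 pM final) or [3H]26 (1-3 nM for DAT and NET, 10-13 nM for SERT) added. Incubated 90 min at room temperature in the dark, then filtered. EC50 or Ki; mean ± SEM.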
# [7] = target: T1, Sodium-dependent dopamine transporter; experiment: Enhancing of [3H]mazindol binding to recombinant human DAT expressed in HEK293 cell membranes preincubated for 10 mins followed by radioligand addition measured after 90 mins by micro beta scintillation counting analysis; design: concentration or dose not given beside the values; conditions: for EC50: read-out: EC50; outline: as §1
# [8] = target: T4, Sodium-dependent noradrenaline transporter (Homo sapiens, UniProt P23975); experiment: Enhancing of [125I]RTI-55 binding to recombinant human NET expressed in HEK293 cell membranes preincubated for 10 mins followed by radioligand addition measured after 90 mins by micro beta scintillation counting analysis; design: concentration or dose not given beside the values; conditions: for EC50: read-out: EC50
# [9] = target: T1, Sodium-dependent dopamine transporter; experiment: Inhibition of recombinant human DAT expressed in HEK293 cell […] as reduction in [3H]-DA uptake incubated for 22 mins by micro beta scintillation counting analysis
# [10] = target: T4, Sodium-dependent noradrenaline transporter; experiment: Enhancing of [3H]mazindol binding to recombinant human NET expressed in HEK293 cell membranes preincubated for 10 mins followed by radioligand addition measured after 90 mins by micro beta scintillation counting analysis
# [11] = target: T4, Sodium-dependent noradrenaline transporter; experiment: Inhibition of recombinant human NET expressed in HEK293 […] assessed as reduction in [3H]-norepinephrine uptake incubated for 22 mins by micro beta scintillation counting analysis
# [12] = target: T5, Sodium-dependent serotonin transporter (Homo sapiens, UniProt P31645); experiment: Enhancing of [125I]RTI-55 binding to recombinant human SERT expressed in HEK293 cell membranes preincubated for 10 mins followed by radioligand addition measured after 90 mins by micro beta scintillation counting analysis; conditions: for EC50: read-out: EC50
# [13] = target: Sodium-dependent dopamine transporter (Mus musculus) (UniProt Q61327); experiment: (§2) Enhancing of [125I]RTI-55 binding to mouse DAT expressed in HEK293 cells preincubated for 10 mins followed by radioligand addition measured after 90 mins by micro beta scintillation counting analysis; assay type: cell-based
# Outline: (§3)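 Membranes preincubated 10 min at room temperature with compound in Krebs-HEPES buffer pH 7.4, then [125I]23 at fixed 45-50 pM for 90 min in the dark, filtered. […] EC50 and % control binding; mean ± SEM.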
# [14] = target: T6, Sodium-dependent dopamine transporter (Mus musculus, UniProt Q61327); experiment: as §2; assay type: cell-based; outline: as §3
# [15] = target: T6, Sodium-dependent dopamine transporter; experiment: Inhibition of mouse DAT expressed in HEK293 cells assessed as reduction in [3H]-DA uptake; assay type: cell-based
# [16] = target: Adenosine receptor A3 (Homo sapiens) (UniProt P0DMS8); experiment: Agonist activity at human A3AR assessed as inhibition of cAMP formation at 10 uM relative to adenosine-5'-Nethyluronamide
# Adenosine receptor A3 [17] = target: T7, Adenosine receptor A3 (Mus musculus, UniProt Q61618); experiment: Displacement of [125I]N6-(4-amino-3-iodobenzyl)adenosine-5'-N-methyluronamide from mouse A3AR expressed in HEK293T cells pre-incubated for 10 mins before radioligand addition and measured 90 mins after radioligand addition by micro beta scintillation counting analysis relative to control; assay type: cell-based
# T7 sequence (Q61618 whole entry): T3 sequence (whole entry)
# [18] = target: T5, Sodium-dependent serotonin transporter; experiment: Enhancing of [3H]mazindol binding to recombinant human SERT expressed in HEK293 cell membranes preincubated for 10 mins followed by radioligand addition measured after 90 mins by micro beta scintillation counting analysis
# Target sequence in this assay (P31645 whole entry): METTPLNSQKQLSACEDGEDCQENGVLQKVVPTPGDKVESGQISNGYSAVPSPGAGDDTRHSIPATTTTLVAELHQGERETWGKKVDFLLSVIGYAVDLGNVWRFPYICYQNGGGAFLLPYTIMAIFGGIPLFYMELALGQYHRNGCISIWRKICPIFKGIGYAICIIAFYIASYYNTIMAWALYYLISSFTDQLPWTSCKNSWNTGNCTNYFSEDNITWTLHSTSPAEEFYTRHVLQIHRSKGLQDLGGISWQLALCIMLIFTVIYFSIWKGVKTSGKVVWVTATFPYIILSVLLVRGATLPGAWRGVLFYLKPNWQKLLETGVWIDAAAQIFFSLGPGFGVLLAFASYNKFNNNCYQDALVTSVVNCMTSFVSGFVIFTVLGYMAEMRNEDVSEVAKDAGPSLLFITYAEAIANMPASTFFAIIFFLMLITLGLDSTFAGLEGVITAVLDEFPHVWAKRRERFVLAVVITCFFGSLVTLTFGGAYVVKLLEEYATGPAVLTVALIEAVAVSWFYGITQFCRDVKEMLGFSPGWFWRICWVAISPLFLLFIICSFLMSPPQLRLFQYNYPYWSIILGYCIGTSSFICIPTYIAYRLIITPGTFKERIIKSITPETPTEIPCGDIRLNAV
# [19] = target: T8, 5-hydroxytryptamine receptor 2C (Homo sapiens, UniProt P28335); experiment: Displacement of [3H]Mesulergine from human 5-HT2C receptor
# T8 sequence (P28335 whole entry): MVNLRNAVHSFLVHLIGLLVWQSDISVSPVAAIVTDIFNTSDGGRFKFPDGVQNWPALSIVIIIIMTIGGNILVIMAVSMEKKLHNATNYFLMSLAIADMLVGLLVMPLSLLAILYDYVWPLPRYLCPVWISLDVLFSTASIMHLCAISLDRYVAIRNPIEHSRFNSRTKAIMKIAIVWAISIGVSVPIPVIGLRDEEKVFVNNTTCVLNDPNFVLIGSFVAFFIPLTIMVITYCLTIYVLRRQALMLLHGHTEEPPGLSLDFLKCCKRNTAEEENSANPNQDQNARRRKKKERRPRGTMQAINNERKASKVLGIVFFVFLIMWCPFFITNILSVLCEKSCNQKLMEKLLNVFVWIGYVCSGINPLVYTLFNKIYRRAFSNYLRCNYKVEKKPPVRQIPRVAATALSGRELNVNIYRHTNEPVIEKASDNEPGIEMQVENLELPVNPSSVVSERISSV
# T1 sequence (Q01959 whole entry): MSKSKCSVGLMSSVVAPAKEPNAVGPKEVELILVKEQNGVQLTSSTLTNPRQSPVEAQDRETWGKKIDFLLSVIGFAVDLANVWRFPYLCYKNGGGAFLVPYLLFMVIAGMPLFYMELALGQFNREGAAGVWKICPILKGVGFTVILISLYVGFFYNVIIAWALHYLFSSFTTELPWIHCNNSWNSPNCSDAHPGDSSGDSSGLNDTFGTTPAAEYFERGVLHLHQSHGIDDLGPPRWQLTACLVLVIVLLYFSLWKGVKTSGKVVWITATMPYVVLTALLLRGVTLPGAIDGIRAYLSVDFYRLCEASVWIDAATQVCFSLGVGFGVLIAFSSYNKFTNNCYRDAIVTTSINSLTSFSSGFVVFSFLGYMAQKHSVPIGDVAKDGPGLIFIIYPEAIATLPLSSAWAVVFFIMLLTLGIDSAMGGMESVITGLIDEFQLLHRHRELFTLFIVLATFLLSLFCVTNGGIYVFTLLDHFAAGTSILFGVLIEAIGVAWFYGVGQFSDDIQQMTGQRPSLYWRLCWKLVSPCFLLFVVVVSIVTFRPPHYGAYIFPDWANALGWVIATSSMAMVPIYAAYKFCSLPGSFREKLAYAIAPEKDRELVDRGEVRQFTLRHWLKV
# T4 sequence (P23975 whole entry): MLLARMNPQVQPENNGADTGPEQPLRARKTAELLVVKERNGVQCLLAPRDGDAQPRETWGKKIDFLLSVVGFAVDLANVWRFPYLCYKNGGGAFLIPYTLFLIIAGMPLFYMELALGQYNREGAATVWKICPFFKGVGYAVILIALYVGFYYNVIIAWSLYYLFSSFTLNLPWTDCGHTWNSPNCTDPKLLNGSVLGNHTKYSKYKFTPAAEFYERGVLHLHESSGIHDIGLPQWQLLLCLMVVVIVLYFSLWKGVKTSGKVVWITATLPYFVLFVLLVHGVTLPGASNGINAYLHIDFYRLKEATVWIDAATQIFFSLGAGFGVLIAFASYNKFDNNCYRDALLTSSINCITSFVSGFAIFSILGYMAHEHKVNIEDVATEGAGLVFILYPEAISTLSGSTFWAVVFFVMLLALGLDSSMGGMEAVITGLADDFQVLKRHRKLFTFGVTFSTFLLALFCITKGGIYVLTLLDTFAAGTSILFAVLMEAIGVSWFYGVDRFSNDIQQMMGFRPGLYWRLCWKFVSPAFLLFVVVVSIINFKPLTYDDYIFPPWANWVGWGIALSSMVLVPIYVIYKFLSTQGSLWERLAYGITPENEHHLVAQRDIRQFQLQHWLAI
# T6 sequence (Q61327 whole entry): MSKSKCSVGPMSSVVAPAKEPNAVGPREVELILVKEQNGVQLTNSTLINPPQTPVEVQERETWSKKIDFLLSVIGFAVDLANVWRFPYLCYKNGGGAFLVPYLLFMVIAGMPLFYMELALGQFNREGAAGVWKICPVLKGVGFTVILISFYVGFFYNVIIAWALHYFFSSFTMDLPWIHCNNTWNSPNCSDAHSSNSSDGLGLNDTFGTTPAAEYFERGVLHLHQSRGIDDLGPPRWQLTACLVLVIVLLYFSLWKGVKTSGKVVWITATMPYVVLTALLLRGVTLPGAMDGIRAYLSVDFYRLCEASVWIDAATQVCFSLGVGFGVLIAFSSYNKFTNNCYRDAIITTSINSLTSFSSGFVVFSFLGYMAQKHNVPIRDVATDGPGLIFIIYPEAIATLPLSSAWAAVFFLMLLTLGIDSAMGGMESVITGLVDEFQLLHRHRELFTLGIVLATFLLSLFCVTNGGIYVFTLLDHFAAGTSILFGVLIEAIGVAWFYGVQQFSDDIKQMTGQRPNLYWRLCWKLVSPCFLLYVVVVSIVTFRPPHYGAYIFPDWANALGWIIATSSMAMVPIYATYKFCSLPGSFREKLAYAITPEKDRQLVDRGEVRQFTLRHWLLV
# Chain of Sodium-dependent dopamine transporter (Mus musculus) (Q61327 whole entry): as above
Activity [1],inhibition [2],Ki (Adenosine receptor A3 [3]),inhibition [4],EC50 [5],SMILES,Activity [6],EC50 [6],Activity [7],EC50 [7],Activity [8],EC50 [8],IC50 [9],Activity [10],IC50 [11],Activity [12],further results
136%,inactive,156 nM,0%,> 1000 nM,CNc1nc(C#Cc2ccc(Cl)s2)nc2c1ncn2[C@H]1[C@H](O)[C@H](O)[C@]2(C(=O)NCCN)C[C@H]12,,,,,,,,,,,
426%,inactive,5.78 nM,,,CCCOC(=O)[C@@]12C[C@@H]1[C@@H](n1cnc3c(NC)nc(C#Cc4ccc(Cl)s4)nc31)[C@H](O)[C@@H]2O,461%,294 nM,347%,535 nM,302%,980 nM,1140 nM,inactive,7900 nM,inactive,Ki (Adenosine receptor A3 [17]): 2810 nM; EC50 [12]: > 10000 nM; EC50 [18]: > 10000 nM
50%,inactive,,0%,> 1000 nM,CNc1nc(C#Cc2ccc(Cl)s2)nc2c1ncn2[C@H]1[C@H](O)[C@H](O)[C@]2(C(=O)O)C[C@H]12,,,,,,,,,,,

# The remaining lines, values behind:
SMILES,Activity [1],inhibition [2],Ki (Adenosine receptor A3 [3]),inhibition [4],EC50 [5],Activity [6],EC50 [6],Activity [7],EC50 [7],Activity [8],EC50 [8],IC50 [9],Activity [10],IC50 [11],Activity [12],further results
CNc1nc(C#Cc2ccc(Cl)s2)nc2c1ncn2[C@H]1[C@H](O)[C@H](O)[C@]2(C(=O)OCCCc3ccccc3)C[C@H]12,inactive,,,9%,,,,,,,,,,,,
CNC(=O)[C@@]12C[C@@H]1[C@@H](n1cnc3c(NC)nc(C#Cc4ccc(Cl)s4)cc31)[C@H](O)[C@@H]2O,334%,inactive,,38%,,437%,239 nM,405%,550 nM,318%,740 nM,163 nM,inactive,5060 nM,inactive,Emax [13]: 1000%; EC50 [14]: 2760 nM; IC50 [15]: 4300 nM; Efficacy [16]: 116%
CNc1nc(C#Cc2ccc(Br)s2)nc2c1ncn2[C@H]1[C@H](O)[C@H](O)[C@]2(C(=O)OC)C[C@H]12,370%,inactive,8.56 nM,57%,,374%,53.5 nM,520%,308 nM,293%,400 nM,246 nM,inactive,3560 nM,inactive,EC50 [12]: > 10000 nM; EC50 [18]: > 10000 nM; Ki [19]: 258 nM
CNc1nc(C#Cc2ccc(Cl)s2)nc2c1ncn2[C@H]1[C@H](O)[C@H](O)[C@]2(C(=O)OC(C)C)C[C@H]12,inactive,36%,42.9 nM,30%,> 1000 nM,,,,,,,,,,,Ki [19]: 430 nM
